How the values were obtained:
[1] = test system: Bovine viral diarrhea virus 1; test: Antiviral activity against BVDV infected in bovine MDBK cells after 72 hrs by luciferase reporter gene assay; assay type: functional, organism-based; settings: Bovine viral diarrhea virus isolates and strains
[2] = Cytotoxicity against bovine MDBK cells after 3 days by CellTitre-Blue assay; assay type: cell-based, Bos taurus; settings: cattle
Hepatitis C virus [3] = test: Antiviral activity against HCV genotype 1b infected in human HuH7 cells after 72 hrs by FRET assay; assay type: functional, organism-based, Hepacivirus hominis; settings: Huh-7, 72 h
How it was run: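 Replicon cells seeded 10K/well, attached overnight; compounds added with 0.5% v/v DMSO vehicle controls, typically 72 h. Alamar blue read first, then cells PBS-rinsed and lysed with reagent holding 150 mM NaCl and 20 μM final EDANS/DABCYL NS3 protease peptide; kinetic fluorescence 340/490 nm. EC₅₀ = concentration halving background-subtracted FRET signal versus DMSO wells.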

Hepatitis C virus [4] = test: Antiviral activity against HCV genotype 1a H77c infected in human HuH7 cells after 72 hrs; settings: Huh-7, 72 h

- EC50 [1]: > 5 µM
- EC50 (Hepatitis C virus [3]): 280 nM
- EC50 (Hepatitis C virus [4]): 3.1 µM
Compound: O=C(Nc1ccc(/C=C/c2ccc(NC(=O)[C@@H]3CCCN3C(=O)c3cc4ccccc4cn3)cc2)cc1)[C@@H]1CCCN1C(=O)c1cc2ccccc2cn1
- CC50 at 72 h [2]: > 10 µM
